Laboratory results reported in ChEMBL document CHEMBL4480397, “Discovery of a Natural-Product-Derived Preclinical Candidate for Once-Weekly Treatment of Type 2 Diabetes” (J Med Chem, 2019).
Activity calls are given as the source filed them. The calls are words filed in the database; no cut-off is given here.

Columns and labels:
Mus musculus [1] = assay: Anti-diabetic activity in 6 h-fasted db/db mouse assessed as inhibition of DPP4 in plasma at 10 mg/kg, po administered as single dose pretreated for 60 mins followed by glucose challenge and measured after 120 mins post glucose challenge by OGTT; type: functional, organism-based
Mus musculus [2] = assay: Anti-diabetic activity in db/db mouse assessed as increase in glucose-induced insulin secretion at 10 mg/kg, po dosed once weekly for 8 weeks pretreated for 60 mins followed by glucose challenge and measured after 120 mins post glucose challenge by OGTT relative to control; type: functional
Mus musculus [3] = assay: Anti-diabetic activity in db/db mouse assessed as increase in glucose tolerance at 10 mg/kg, po dosed once weekly for 8 weeks by OGTT; type: functional, organism-based
Mus musculus [4] = assay: Anti-diabetic activity in 8 hrs-fasted ICR mouse assessed as reduction in blood glucose AUC (0 to 120 mins) at 3 mg/kg, po pretre at ed for 60 mins followed by glucose challenge and measured after 120 mins post glucose challenge by OGTT rel at ive to control; type: functional
Outline: (§1)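 Male ICR mice (n = 10/group), fasted 8 h, dosed orally at 0.03, 0.3 or 3 mg/kg in 0.5% CMC-Na 1 h before an oral glucose load of 3 g/kg. Glucometer readings at −60, 0, 15, 30, 60, 90 and 120 min. Glucose AUC0–120 min by the trapezoidal method; one-way ANOVA with Fisher's LSD against vehicle.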

Mus musculus [5] = assay: Anti-diabetic activity in 8 hrs-fasted ICR mouse assessed as reduction in blood glucose AUC (0 to 120 mins)at 0.3 mg/kg, po pretreated for 60 mins followed by glucose challenge and measured after 120 mins post glucose challenge by OGTT relative to control; type: functional; outline: as §1
Mus musculus [6] = assay: Anti-diabetic activity in db/db mouse assessed as HbA1c levels at 10 mg/kg, po dosed once weekly for 8 weeks; type: functional
Mus musculus [7] = assay: Anti-diabetic activity in ICR mouse assessed as inhibition of DPP4 in plasma at 3 mg/kg, po administered as single dose using Gly-Pro-AMC as substrate and measured after 7 days post dose by fluorometric assay relative to control; type: functional
Outline: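 Male ICR mice (n = 10/group), fasted 2 h, given single oral doses of 0.03–3 mg/kg in 0.5% CMC-Na, with pre-dose baseline blood. Blood was drawn at 1–168 h. […] DPP-4 was read continuously for 5 min at 37 °C with 10 µM Gly-Pro-AMC in 100 mM HEPES pH 7.5 containing 0.1 mg/mL BSA (ex 360/em 460 nm). % activity is the treated rate over each animal's own baseline rate.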

Mus musculus [8] = assay: Anti-diabetic activity in 8 hrs-fasted ICR mouse assessed as increase in GLP1 levels at 1 mg/kg, po pretreated for 60 mins followed by glucose challenge and measured 5 to 10 mins post glucose challenge by OGTT relative to control; type: functional
Outline: (§2)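 Male ICR mice (n = 10/group), fasted 8 h, dosed orally at 0.3, 1 or 3 mg/kg 1 h before oral glucose at 3 g/kg. Blood was collected at 0, 5 and 10 min into tubes with valine pyrrolidide and EDTA. Active GLP-1[7-36 amide] and insulin measured by kit. Two-way ANOVA with Fisher's LSD against vehicle.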

Mus musculus [9] = assay: Anti-diabetic activity in 6 hrs-fasted db/db mouse assessed as reduction in blood glucose AUC (0 to 120 mins) at 10 mg/kg, po pretre at ed for 60 mins followed by glucose challenge and measured after 120 mins post glucose challenge by OGTT rel at ive to control
Mus musculus [10] = assay: Anti-diabetic activity in db/db mouse assessed as reduction in fasting blood glucose at 10 mg/kg, po dosed once weekly for 8 weeks; type: functional; design: scale not given: the % may be the effect or the level left
Mus musculus [11] = assay: Anti-diabetic activity in 8 hrs-fasted ICR mouse assessed as increase in insulin levels at 1 mg/kg, po pretreated for 60 mins followed by glucose challenge by OGTT; type: functional, organism-based; outline: as §2
[12] = Toxicity in ICR mouse assessed at 300 mg/kg, po administered as single dose; type: organism-based; conditions: in vivo
Outline: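 ICR mice given a single oral dose of 300 mg/kg to assess acute toxicity.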

[13] = Toxicity in ICR mouse assessed as effect on clinical signs at 30 mg/kg, po administered once daily for 14 consecutive days; type: organism-based; conditions: in vivo
Outline: (§3)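 ICR mice dosed orally at 30 mg/kg once daily for 14 consecutive days. Endpoints were clinical signs, body weight, organ index, blood parameters and serum biochemistry, each compared with a control group.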

[14] = Volume of distribution at steady state in Sprague-Dawley rat at 1 mg/kg, iv by LC-MS-MS analysis; type: ADME, organism-based; conditions: in vivo, read-out: Vdss
[15] = Initial plasma concentration in Sprague-Dawley rat at 1 mg/kg, iv by LC-MS-MS analysis; type: ADME, organism-based
[16] = Tmax in ICR mouse at 2 mg/kg, po by LC-MS-MS analysis; type: ADME, organism-based; conditions: in vivo
Outline: (§4)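 Male ICR mice (n = 4/group), fasted 2 h, given a single oral dose of 2 mg/kg. Baseline blood was taken into EDTA, then samples at 1, 2, 4, 6, 8, 24, 48, 72, 96 and 120 h. Plasma was kept at -80 °C and concentrations measured by LC/MS/MS. Parameters came from noncompartmental analysis; values are means.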

Mus musculus [17] = assay: Anti-diabetic activity in 8 hrs-fasted ICR mouse assessed as increase in insulin levels at 3 mg/kg, po pretreated for 60 mins followed by glucose challenge by OGTT; type: functional, organism-based; outline: as §2
[18] = Cmax in Sprague-Dawley rat at 2 mg/kg, po by LC-MS-MS analysis; type: ADME, organism-based; design: dose 2 mg/kg, route oral; conditions: in vivo
[19] = Plasma concentration in Sprague-Dawley rat at 2 mg/kg, po by LC-MS-MS analysis; type: ADME, organism-based; conditions: in vivo
[20] = AUCt in Sprague-Dawley rat at 1 mg/kg, iv by LC-MS-MS analysis; type: ADME, organism-based; conditions: in vivo
[21] = Toxicity in db/db mouse assessed as induction of distress signs at 3 to 10 mg/kg, po dosed once weekly for 8 weeks; type: organism-based; conditions: in vivo, 1344 h
[22] = AUCt in Sprague-Dawley rat at 2 mg/kg, po by LC-MS-MS analysis; type: ADME, organism-based; conditions: in vivo
[23] = target: Voltage-gated inwardly rectifying potassium channel KCNH2 (Homo sapiens, UniProt Q12809); assay: Inhibition of human ERG by patch clamp assay
[24] = MRT (0 to infinity) in ICR mouse at 2 mg/kg, po by LC-MS-MS analysis; type: ADME, organism-based; conditions: in vivo; outline: as §4
Mus musculus [25] = assay: Initial plasma concentration in ICR mouse at 2 mg/kg, po by LC-MS-MS analysis; type: ADME, organism-based; conditions: in vivo; outline: as §4
[26] = Tmax in Sprague-Dawley rat at 2 mg/kg, po by LC-MS-MS analysis; type: ADME, organism-based; conditions: in vivo
[27] = Toxicity in ICR mouse assessed as effect on body weight at 30 mg/kg, po administered once daily for 14 consecutive days; type: organism-based; conditions: in vivo; outline: as §3
[28] = AUC (0 to infinity) in ICR mouse at 2 mg/kg, po by LC-MS-MS analysis; type: ADME, organism-based; design: dose 2 mg/kg, route oral, time infinity; conditions: in vivo; outline: as §4
[29] = Cmax in ICR mouse at 2 mg/kg, po by LC-MS-MS analysis; type: ADME, organism-based; design: dose 2 mg/kg, route oral; conditions: in vivo; outline: as §4
[30] = AUCt in ICR mouse at 2 mg/kg, po by LC-MS-MS analysis; type: ADME, organism-based; conditions: in vivo; outline: as §4
[31] = Terminal half life in ICR mouse at 2 mg/kg, po by LC-MS-MS analysis; type: ADME, organism-based; conditions: in vivo, read-out: beta t1/2 (converted); outline: as §4
[32] = Terminal half life in Sprague-Dawley rat at 1 mg/kg, iv by LC-MS-MS analysis; type: ADME, organism-based; conditions: in vivo, read-out: beta t1/2 (converted)
Rattus norvegicus = assay: Initial plasma concentration in Sprague-Dawley rat at 2 mg/kg, po by LC-MS-MS analysis; type: ADME, organism-based; conditions: in vivo
[33] = Toxicity in db/db mouse assessed as induction of discomfort signs at 3 to 10 mg/kg, po dosed once weekly for 8 weeks; type: organism-based; conditions: in vivo, 1344 h
[34] = Toxicity in ICR mouse assessed as effect on organ index at 30 mg/kg, po administered once daily for 14 consecutive days; type: organism-based; conditions: in vivo; outline: as §3
[35] = Toxicity in ICR mouse assessed as effect on serum biochemical parameters at 30 mg/kg, po administered once daily for 14 consecutive days; type: organism-based; conditions: in vivo; outline: as §3
[36] = MRT (0 to infinity) in Sprague-Dawley rat at 1 mg/kg, iv by LC-MS-MS analysis; type: ADME, organism-based; conditions: in vivo
[37] = Oral bioavailability in Sprague-Dawley rat at 2 mg/kg after 24 hrs by LC-MS-MS analysis; type: ADME, organism-based; conditions: in vivo
[38] = Cmax in Sprague-Dawley rat at 1 mg/kg, iv by LC-MS-MS analysis; type: ADME, organism-based; design: dose 1 mg/kg, route intravenous; conditions: in vivo
Mus musculus [39] = assay: Anti-diabetic activity in db/db mouse assessed as reduction in fasting blood glucose at 3 mg/kg, po dosed once weekly for 8 weeks; type: functional; design: scale not given: the % may be the effect or the level left
[40] = Plasma concentration in Sprague-Dawley rat at 2 mg/kg, po after 24 hrs by LC-MS-MS analysis; type: ADME, organism-based; conditions: in vivo
[41] = Clearance in Sprague-Dawley rat at 1 mg/kg, iv by LC-MS-MS analysis; type: ADME, organism-based; conditions: in vivo
[42] = Toxicity in db/db mouse assessed as induction of abnormal weight gain at 3 to 10 mg/kg, po dosed once weekly for 8 weeks; type: organism-based; conditions: in vivo, 1344 h
[43] = Toxicity in ICR mouse assessed as effect on blood parameter at 30 mg/kg, po administered once daily for 14 consecutive days; type: organism-based; conditions: in vivo; outline: as §3
Mus musculus [44] = assay: Anti-diabetic activity in mouse assessed as inhibition of DPP4 in plasma at 3 mg/kg, po administered as single dose pretreated for 60 mins followed by glucose challenge and measured over 168 hrs post dose
[45] = AUC (0 to infinity) in Sprague-Dawley rat at 1 mg/kg, iv by LC-MS-MS analysis; type: ADME, organism-based; design: dose 1 mg/kg, route intravenous, time infinity; conditions: in vivo

Sequence of Voltage-gated inwardly rectifying potassium channel KCNH2 (Q12809 whole entry): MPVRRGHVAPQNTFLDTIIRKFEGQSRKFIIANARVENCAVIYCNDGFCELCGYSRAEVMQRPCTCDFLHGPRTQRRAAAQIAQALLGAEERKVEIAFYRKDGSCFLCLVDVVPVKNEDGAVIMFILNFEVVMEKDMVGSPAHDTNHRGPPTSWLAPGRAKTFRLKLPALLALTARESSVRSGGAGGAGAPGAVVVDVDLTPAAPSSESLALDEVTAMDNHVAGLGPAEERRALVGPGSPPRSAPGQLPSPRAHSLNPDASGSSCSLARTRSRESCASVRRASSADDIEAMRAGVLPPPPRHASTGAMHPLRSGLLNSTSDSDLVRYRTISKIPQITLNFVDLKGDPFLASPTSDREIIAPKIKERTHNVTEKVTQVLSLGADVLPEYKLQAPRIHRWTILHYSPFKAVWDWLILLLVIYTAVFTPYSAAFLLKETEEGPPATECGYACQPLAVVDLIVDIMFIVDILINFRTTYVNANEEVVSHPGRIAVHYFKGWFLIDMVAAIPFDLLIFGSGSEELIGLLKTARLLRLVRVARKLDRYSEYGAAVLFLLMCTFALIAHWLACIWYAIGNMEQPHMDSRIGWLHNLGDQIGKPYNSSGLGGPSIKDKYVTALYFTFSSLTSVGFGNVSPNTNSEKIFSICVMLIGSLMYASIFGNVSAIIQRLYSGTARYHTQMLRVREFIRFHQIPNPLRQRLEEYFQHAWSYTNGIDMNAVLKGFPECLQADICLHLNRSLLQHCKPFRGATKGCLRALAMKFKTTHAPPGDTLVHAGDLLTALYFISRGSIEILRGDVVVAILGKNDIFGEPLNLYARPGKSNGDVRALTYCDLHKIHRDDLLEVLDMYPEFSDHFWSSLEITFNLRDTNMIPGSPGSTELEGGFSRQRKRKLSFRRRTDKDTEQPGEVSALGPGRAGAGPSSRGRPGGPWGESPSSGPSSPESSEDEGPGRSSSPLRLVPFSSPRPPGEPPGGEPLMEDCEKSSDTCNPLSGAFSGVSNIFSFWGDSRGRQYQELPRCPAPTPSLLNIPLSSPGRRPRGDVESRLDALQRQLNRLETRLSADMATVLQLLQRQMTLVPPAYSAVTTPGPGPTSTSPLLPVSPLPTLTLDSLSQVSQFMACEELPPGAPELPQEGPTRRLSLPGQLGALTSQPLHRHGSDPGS

## CS(=O)(=O)n1cc2c(n1)CN([C@H]1CO[C@H](c3cc(F)ccc3F)[C@@H](N)C1)C2 [OMARIGLIPTIN]
Mus musculus [1]
  inhibition: Active
Mus musculus [2]
  fold change (FC): 1.8
Mus musculus [3]
  Activity: Active
Mus musculus [4]
  inhibition in vivo at 3 mg/kg: 22.1%
Mus musculus [5]
  inhibition in vivo at 0.3 mg/kg: 14.6%
Mus musculus [6]
  Activity: Active
Mus musculus [7]
  inhibition: Active
Mus musculus [8]
  fold change (FC): 1.6 - 1.7
Mus musculus [9]
  inhibition in vivo at 10 mg/kg: 8.3%
Mus musculus [10]
  Activity: 26.6%
Mus musculus [11]
  Activity: Active

## Cn1c(=O)cc(N2CCC[C@@H](N)C2)n(Cc2cc(F)ccc2C#N)c1=O [TRELAGLIPTIN]
Mus musculus [1]
  inhibition: Active
Mus musculus [2]
  fold change (FC): 1.7
Mus musculus [3]
  Activity: Active
Mus musculus [6]
  Activity: Active
Mus musculus [9]
  inhibition in vivo at 10 mg/kg: 19.3%
Mus musculus [10]
  Activity: 16.8%

## COc1cc2c3c(ccc2cc1C#N)O[C@H](c1cc(F)c(F)cc1F)[C@@H](N)C3
[12]
  Activity: Non-Toxic
[13]
  Activity: Non-Toxic
[14]
  Vd: 2.07 L/kg
[15]
  C0: 2010 ng/mL
[16]
  Tmax: 10.2 h
Mus musculus [17]
  Activity: Active
[18]
  Cmax: 1390 ng/mL
[19]
  Drug uptake: Active
[20]
  AUC(0-t): 11800 ng·h/mL
[21]
  Activity: Non-Toxic
[22]
  AUC(0-t): 23200 ng·h/mL
[23]
  IC50: > 40 µM
[24]
  MRT inf: 40.7 h
Mus musculus [25]
  C0: 1773.37 ng/mL
[26]
  Tmax: 6.67 h
[27]
  Activity: Non-Toxic
[28]
  AUC(0-inf): 85600 ng·h/mL
[29]
  Cmax: 1770 ng/mL
[30]
  AUC(0-t): 82000 ng·h/mL
Mus musculus [3]
  Activity: Active
[31]
  half-life: 25.3 h
Mus musculus [4]
  inhibition in vivo at 3 mg/kg: 27.2%
Mus musculus [5]
  inhibition in vivo at 0.3 mg/kg: 16.4%
Mus musculus [6]
  Activity: 3.56%
[32]
  half-life: 11.9 h
Rattus norvegicus
  C0: 1387.47 ng/mL
[33]
  Activity: Non-Toxic
[34]
  Activity: Non-Toxic
Mus musculus [7]; 168 h
  inhibition in vivo at 3 mg/kg: ≤ 80%
[35]
  Activity: Non-Toxic
[36]
  MRT inf: 15.9 h
[37]
  bioavailability: 98.5%
[38]
  Cmax: 2010 ng/mL
Mus musculus [39]
  Activity: 24.7%
[40]
  Drug uptake: Active
Mus musculus [9]
  inhibition in vivo at 10 mg/kg: 18.3%
[41]
  clearance: 1.1 mL/min/kg
Mus musculus [10]
  Activity: 33.1%
[42]
  Activity: Non-Toxic
[43]
  Activity: Non-Toxic
Mus musculus [44]
  inhibition in vivo at 3 mg/kg: > 80%
[45]
  AUC(0-inf): 15400 ng·h/mL
